Measurements pooled from the literature.
Lines come from different studies, so protocols differ. pEC50, pIC50: −log10 of the molar value.
Read-out: cell growth or viability

Compound | cell line | test | setting | endpoint | result
COc1ccc(NC(=O)Nc2cccc(-c3cn(Cc4ccc(Br)cc4)nn3)c2)cc1 | PC-9 | CCK-8 | 20 µM, 72 h | viability | 141%
O=C(Nc1ccc(-c2cn(Cc3ccc(Br)cc3)nn2)cc1)Nc1ccccc1Br | PC-9 | CCK-8 | 50 µM, 72 h | viability | 106%
CNCCC(=O)Nc1ccccc1/N=c1\cc(-c2ccc3nc(N)oc3c2)oc2ccccc12 | HCT-116 | CCK-8 | 1 µM | inhibition | 76.8%
O=C(NCc1cn(Cc2ccc(Cl)cc2)nn1)Nc1ccc(Cl)cc1 | PC-9 | CCK-8 | 50 µM, 72 h | viability | 81.7%
CCCCCCCCCCCCCCCCCCOc1ccc(CC(=O)OCC[N+](CC)(CC)CC)cc1 | EKVX | SRB | 10 µM | inhibition | 12.5%
CC(C)NC(=O)Nc1nc2cc(-c3ccc4ncn(Cc5ccccc5)c(=O)c4c3)ccc2s1 | PC-9 | MTT | 72 h | pIC50 | < 4.70
O=C(Nc1ccc(Cl)cc1)Nc1cccc(-c2cn(Cc3cccc(Br)c3)nn2)c1 | PC-9 | CCK-8 | 20 µM, 72 h | viability | 101%
CC(=O)Nc1nc2cc(-c3ccc4ncn(Cc5ccccc5)c(=O)c4c3)ccc2s1 | PC-9 | MTT | 72 h | pIC50 | < 4.70
O=C(NCc1cn(Cc2ccc(Br)cc2)nn1)Nc1ccc(Cl)cc1 | PC-9 | CCK-8 | 50 µM, 72 h | viability | 179%
COc1ccc(NC(=O)Nc2ccc(-c3cn(Cc4cccc(Cl)c4)nn3)cc2)cc1 | PC-9 | CCK-8 | 20 µM, 72 h | viability | 98.2%
CCCCCCCCCCCCCCCCCCOc1ccccc1CC(=O)OCC[N+]1(C)CCCCC1 | EKVX | SRB | 10 µM | inhibition | 36.9%
NCCC(=O)Nc1ccccc1/N=c1\cc(-c2ccc3c(c2)OCCO3)oc2cc(F)ccc12 | HCT-116 | CCK-8 | 1 µM | inhibition | 11.5%
C[C@H](Nc1ccc2c(c1)OCCn1cc(N3C(=O)OC[C@H]3C(F)F)nc1-2)C(N)=O | AGS | ATP luminescence | 5 days | pEC50 | 6.80
NCC(=O)Nc1ccccc1/N=c1\cc(-c2ccc3c(c2)OCO3)oc2c([N+](=O)[O-])cccc12 | HCT-116 | CCK-8 | 1 µM | inhibition | 12.2%
COc1ccc(NC(=O)Nc2cccc(-c3cn(Cc4ccccc4C)nn3)c2)cc1 | PC-9 | CCK-8 | 50 µM, 72 h | viability | 98.2%
O=C(Nc1ccc(Cl)cc1)Nc1ccc(-c2cn(Cc3ccc(Cl)cc3)nn2)cc1 | PC-9 | CCK-8 | 20 µM, 72 h | viability | 86%
COCCC(=O)Nc1ccccc1/N=c1\cc(-c2ccc3nc(N)oc3c2)oc2ccccc12 | HCT-116 | CCK-8 | 1 µM | inhibition | 3.71%
O=C(NCc1ccccc1)Nc1nc2cc(-c3ccc4ncn(Cc5ccccc5)c(=O)c4c3)ccc2s1 | PC-9 | MTT | 72 h | pIC50 | < 4.70
CCCCCCCCCCCCCCCCCCOc1cccc(CC(=O)OCC[N+]2(C)CCCCC2)c1 | EKVX | SRB | 10 µM | inhibition | 3.05%
Cc1nc(NC(=O)N2CCC[C@H]2C(N)=O)sc1-c1ccnc(C(C)(C)C(F)(F)F)c1 | AGS | ATP luminescence | 5 days | pEC50 | 5.52
CCCCCCCCCCCCCCCCCCOc1ccc(CC(=O)OCCC[N+](C)(C)C)cc1 | EKVX | SRB | 10 µM | inhibition | 3.92%

Compound | cell line | test | setting | endpoint | result
CCC(=O)Nc1nc2cc(-c3ccc4ncn(Cc5ccccc5)c(=O)c4c3)ccc2s1 | PC-9 | MTT | 72 h | pIC50 | < 4.70
C=C(NC(=O)C(=C)NC(=O)c1csc(C2=N[C@@H]3c4csc(n4)[C@H]4NC(=O)c5csc(n5)[C@H]([C@](C)(O)[C@@H](C)O)NC(=O)[C@H]5CSC(=N5)/C(=C/C)NC(=O)[C@H]([C@@H](C)O)NC(=O)c5csc(n5)[C@]3(CC2)NC(=O)[C@H](C)NC(=O)C(=C)NC(=O)[C@H](C)NC(=O)[C@H]([C@@H](C)CC)N[C@@H]2C=Cc3c([C@H](C)O)cc(nc3[C@H]2O)C(=O)O[C@@H]4C)n1)C(N)=O | SK-OV-3 | – | – | pEC50 | 5.60
CCCCCCCCCCCCCCCCCCOc1ccccc1CC(=O)OCCC[N+](C)(C)C | EKVX | SRB | 10 µM | inhibition | 21%
O=C(NCc1cn(Cc2cccc(Cl)c2)nn1)Nc1ccc(Cl)cc1 | PC-9 | CCK-8 | 50 µM, 72 h | viability | 90%
COc1ccc(NC(=O)NCc2cn(Cc3ccc(Cl)cc3)nn2)cc1 | PC-9 | CCK-8 | 50 µM, 72 h | viability | 104%
CC(C)(C)[C@H](N)C(=O)Nc1ccccc1/N=c1\cc(-c2ccc3c(c2)OCO3)oc2ccccc12 | HCT-116 | CCK-8 | 1 µM | inhibition | 14.6%
COc1ccc(NC(=O)Nc2cccc(-c3cn(Cc4ccc(C)cc4)nn3)c2)cc1 | PC-9 | CCK-8 | 20 µM, 72 h | viability | 159%
Cc1nc(Nc2ncc(C(=O)Nc3c(C)cccc3Cl)s2)cc(N2CC[C@H](O)C2)n1 | WSUDLCL2 | ATP luminescence | 10 µM, 72 h | inhibition | 13%
O=C(Nc1ccc(Cl)cc1)Nc1cccc(-c2cn(Cc3cccc(Cl)c3)nn2)c1 | PC-9 | CCK-8 | 20 µM, 72 h | viability | 102%
O=C(Nc1ccc(F)cc1)Nc1nc2cc(-c3ccc4ncn(CCN5CCOCC5)c(=O)c4c3)ccc2s1 | PC-9 | MTT | 72 h | pIC50 | < 4.70
O=C(NN=Cc1ccc(O)cc1)c1nc2ccccc2s1 | HCT-116 | MTT | 100 µM, 48 h | cell death | 50%
Nc1ccccc1/N=c1\cc(-c2ccc3c(c2)OCO3)oc2ccccc12 | HCT-116 | CCK-8 | 1 µM | inhibition | 1.69%
COc1ccc(NC(=O)Nc2cccc(-c3cn(Cc4cccc(Cl)c4)nn3)c2)cc1 | PC-9 | CCK-8 | 20 µM, 72 h | viability | 143%
O=C(Nc1ccc(Cl)cc1)Nc1ccc(-c2cn(Cc3cccc(Cl)c3)nn2)cc1 | PC-9 | CCK-8 | 20 µM, 72 h | viability | 72.1%
CCCCCCCCCCCCCCCCCCOc1ccccc1CC(=O)OCC[N+]1(C)CCCC1 | EKVX | SRB | 10 µM | inhibition | 46.1%
O=C(Nc1ccc(Cl)cc1)Nc1nc2cc(-c3ccc4ncn(Cc5ccccc5)c(=O)c4c3)ccc2s1 | PC-9 | MTT | 72 h | pIC50 | < 4.70
Cc1ccccc1Cn1cc(-c2cccc(NC(=O)Nc3ccc(F)cc3)c2)nn1 | PC-9 | CCK-8 | 50 µM, 72 h | viability | 123%
NCCC(=O)Nc1ccccc1/N=c1\cc(-c2ccc3oc(N)nc3c2)oc2ccccc12 | HCT-116 | CCK-8 | 1 µM | inhibition | 42.7%
O=C(NCc1cn(Cc2ccc(Br)cc2)nn1)Nc1ccccc1Br | PC-9 | CCK-8 | 50 µM, 72 h | viability | 163%
CS(=O)(=O)NCCC(=O)Nc1ccccc1/N=c1\cc(-c2ccc3nc(N)oc3c2)oc2ccccc12 | HCT-116 | CCK-8 | 1 µM | inhibition | 3.17%
CCCCCCCCCCCCCCCCCCOc1ccccc1CC(=O)OCC[N+](CC)(CC)CC | EKVX | SRB | 10 µM | inhibition | 56.6%
